Assay outcomes as filed in PubChem BioAssay.
This is one part of a sample in which hits are shown more often than they occur.
Yeast life ext = yeast lifespan extension. inhibition of the nicotinamide effect, % at 10 µM. AID 775. 130,000 compounds, 0.68% hits. S. cerevisiae growth with nicotinamide, OD615; deaD strain in restrictive glucose medium;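 active = inhibition above a set limit, placed 3 SD over the median of all compounds, cut at about 26% in these data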;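 note: 0% = nicotinamide-treated wells and 100% = cells grown without nicotinamide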
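assay system = DeaD-strain S. cerevisiae | measured by = absorbance at 615 nm | probe or stimulus = nicotinamide 1.5 mM | buffer or medium = CSMM-D glucose medium, restrictive | times = 48 h at 30 °C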
PostGolgi ctrl = yeast control strain growth, post-Golgi counter-screen | efflux-deficient yeast background strain, growth absorbance A615, 16 h | inhibition, % at 10 µM | AID 738 | 98,000 compounds, 5% hits
Yeast growth inh = yeast BB579 growth reduction in restrictive medium; S. cerevisiae BB579 growth, OD615, 48 h; inhibition, % at 10 µM; 140,000 compounds, 0.51% hits; AID 804;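 active = inhibition above a set limit, 3 SD over the mean compound inhibition, cut at about 44% in these data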
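Test system: Saccharomyces cerevisiae DeaD strain BB579, replicative lifespan model yeast | Buffer or medium: Restrictive CSMM-D medium | Doses: One dose, 10 µM compound with 0.25% DMSO | Incubation: 48 h exposure, 30 °C | Detection: Culture absorbance at 615 nm | Control set: Amphotericin B at 10 µg/mL as positive control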
PostGolgi yeast = growth inhibition of a yeast mutant, post-Golgi transport screen; post-Golgi transport phenotypic cell assay; inhibition, % at 10 µM; 98,000 compounds, 0.9% hits; AID 739;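 note: yeast cells grown in 1536-well plates; yeast grown about 18 h at 30C before absorbance read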
* = called active by the depositor; . = no result shown. Cut-off read from the data, not from the text of the source, unless noted: active = inhibition above about 30%; inactive = the rest.

SMILES	Yeast life ext	PostGolgi ctrl	Yeast growth inh	PostGolgi yeast
CN(C)CCCNCCCNC(=O)c1ccncc1	-2	-3	16	2
Cc1ccc(OC(=O)c2cc(=O)c3ccccc3o2)cc1	3	.	3	.
O=C(c1cc(Br)c(Br)s1)N1CCN(C/C=C/c2ccccc2)CC1	1	46*	-12	8
CC(=O)Nc1sc(N/N=C\c2ccco2)nc1-c1cccs1	0	.	6	.
Cc1cc(C)c2[nH]c(=O)c(CN(Cc3cccs3)C(=S)NCC3CCCO3)cc2c1 (centres undefined)	2	.	-54	.
COc1cc(CCC(=O)N2CCN(S(=O)(=O)c3ccc(C)c(C)c3)CC2)cc(OC)c1OC	-23	0	-19	17
CCCC(=O)Nc1ccc2c(c1)nc(CN1CCN(C(C)=O)CC1)n2C	-20	31*	-43	4
Cc1cc(S(=O)(=O)Nc2ccc(N(C)C)cc2)c(C)s1	-12	48*	-102	20
COCCN1C(=O)N[C@@H](c2ccc(Br)cc2)C(C(C)=O)=C1C	1	.	-8	.
COC(/C=C/Nc1ccc(Br)cc1)=C(C#N)C#N	-11	-4	-14	-5
O=C(NCc1ccccc1)c1sc(=S)n2c1[nH]c(=O)c1ccccc12	-3	47*	-54	4
O=C(COC(=O)c1cc(-c2cccs2)nc2ccccc12)NCc1ccco1	-13	16	-97	-6
OC(CN1CCN(c2ccccc2)CC1)Cn1c2ccccc2c2ccccc21 (centres undefined)	-7	36*	-17	-1
COc1cc(N=c2ssnc2Cl)c(OC)cc1Cl	-2	-3	8	12
Cc1ccc(S(=O)(=O)Cc2ccc(C(=O)N3CCCC3)o2)cc1	-2	-2	14	1
CC(=O)O/N=C(/c1nonc1N)N1CCN(c2ccc([N+](=O)[O-])cc2Cl)CC1	11	.	-15	.
Cc1occc1C(=O)Nc1ccc2ccccc2c1	-12	52*	-22	-3
COc1ccc(S(=O)(=O)NCc2cccs2)cc1	-7	2	-28	1
O=C(NCc1cccnc1)C(=O)NCC1OCCN1S(=O)(=O)c1ccc(F)cc1 (centres undefined)	1	.	-1	.
CCCS(=O)(=O)N1CCCC(C(=O)NCCN(CC)CC)C1 (centres undefined)	-12	33*	-51	5
COc1cccc(-c2nn(C)c3sc(C(=O)Nc4ccc5c(c4)OCCO5)cc23)c1	-5	37*	-20	-2
O=C(CN1CCOCC1)Nc1ncc(Cc2cccc(Cl)c2Cl)s1	-2	.	-9	.
Cc1cc(=O)oc2ccc(OCC(=O)N(Cc3ccc(F)cc3)Cc3ccco3)cc12	32	44*	-64	-4
CCCOc1ccc(C(=O)NNC(=S)NC(=O)c2cc(-c3ccccc3)nc3ccccc23)cc1	-10	16	-38	-13
Cc1ccc(N(CC(O)COCc2ccco2)S(=O)(=O)c2ccc(C)cc2)cc1 (centres undefined)	-17	5	-8	-2
SMILES	Yeast life ext	PostGolgi ctrl	Yeast growth inh	PostGolgi yeast
Cc1ccc2c(c1)-c1cc(C)nn1C(c1sccc1C)N2 (centres undefined)	-26	30*	-37	-1
CCCCOC(=O)CSc1nc2c(c(=O)[nH]c(=O)n2C)n1C/C=C(\C)Cl	87*	6	-13	2
Cc1ccc(C(=O)O/N=C/c2c(Cl)n(C)c3ccccc23)cc1	-15	4	-33	-9
CCN(CC)S(=O)(=O)c1ccc(Br)c(OC)c1	-4	-4	-5	-4
Nc1sc(-c2ccccc2)cc1C(=O)O	84*	27	-38	13
CCOC(=O)c1nn(-c2ccc(C)cc2)cc1C(=O)c1ccccc1	-9	7	-25	-1
COc1ccccc1N1CCN(C(=O)c2cc(-c3cccs3)on2)CC1	-8	50*	-41	11
CC(C)=CCc1c(O)ccc(C(=O)Cc2ccccc2)c1O	-7	34*	-19	7
CCSc1cc(N2CCCC2)nc(-c2ccccc2Cl)n1	5	.	-12	.
COc1ccccc1N1CCN(C(=O)c2sc3nc(-c4ccc(F)cc4)cn3c2C)CC1	-9	45*	-64	-9
CCC(CC)=N/N=C/c1c(O)n(CC)c2cc(C3=NNC(=O)CC3)ccc12	.	.	-8	.
CCOC(=O)C1=C(C)NC(=O)NC1c1ccc(F)cc1 (centres undefined)	7	.	-23	.
O=c1cc2c(nn1Cc1ccc(Cl)cc1Cl)-c1ccccc1CC2	-12	27	-32	-2
COc1ccc(C(=O)Nc2cccc(-c3nnc(-c4ccco4)o3)c2)cc1	-6	31*	-31	0
COc1ccc(C(=O)CSc2nnc(CN3CCCCC3)n2-c2ccc(Cl)cc2)cc1OC	3	.	-45	.
CCc1ccc(OCC(=O)NCCN(C)C)c(Br)c1	-4	11	-13	-3
Cn1c(N=NC(=O)c2ccccc2)c(O)c2ccccc21	-9	.	-24	.
CCOC(=O)Oc1ccc2oc(=O)cc(C)c2c1	-6	5	-38	5
CC(C)(C)C(=O)O/N=C1/C(=O)N(c2ccccc2)c2ccccc21	-15	40*	67*	15
O=C(NCCC1=CCCCC1)C1CCN(C(=O)c2ccc(Br)cc2)CC1	7	.	-32	.
CN(C)S(=O)(=O)c1ccc(C(=O)OCn2nnc3ccccc3c2=O)cc1	-9	28	-21	58*
CC12CCC(C(=O)NCc3ccc4c(c3)OCO4)(OC1=O)C2(C)C (centres undefined)	-5	33*	-56	10
Cn1nc(-c2ccccc2F)c2cc(C(=O)Nc3ccc4c(c3)OCCO4)sc21	-6	52*	-28	20
CCn1c(SC(=O)NC2CCCCC2)nnc1-c1cccs1	-3	11	-31	22
CCN(Cc1ccccc1)C(=O)CCc1nc(-c2ccc(C)cc2)no1	-4	42*	-25	-4
SMILES	Yeast life ext	PostGolgi ctrl	Yeast growth inh	PostGolgi yeast
COc1cc(C(C[N+](=O)[O-])c2c(-c3ccccc3)cc3ccccn23)cc(OC)c1OC (centres undefined)	78*	1	-53	3
O=C(CSc1nc(C2CC2)nc2ccccc12)NCc1ccc2c(c1)OCO2	-7	0	-17	4
CCc1ccc(N=CC23c4ccccc4C(c4ccccc42)C2C(=O)N(c4ccc(OC)cc4)C(=O)C23)cc1 (centres undefined)	29*	13	-22	-3
Cc1nn(Cc2c(F)c(F)c(F)c(F)c2F)c(C)c1NC(=O)c1ccc(COc2ccccc2Cl)o1	-15	80*	-29	-4
C(=N\n1cnnc1)/c1cn(Cc2ccccc2)c2ccccc12	-10	16	-16	-2
COc1ccc(CCNC(=O)COc2ccc(-c3ccc(C#N)cc3)cc2)cc1	1	.	-23	.
C/C(=N\NC(=O)COc1cccc(Cl)c1)c1ccc2c(c1)OCCO2	0	.	-42	.
S=C(N/N=C/c1ccccc1)N1CCOCC1	9	.	10	.
COc1ccc(C(C(=O)OC(C)CN(C)C)c2ccccc2)cc1 (centres undefined)	-3	1	-21	35*
COc1ccc(N2CCN(C(CNS(=O)(=O)c3cccs3)c3cccnc3)CC2)cc1 (centres undefined)	-6	-2	-78	-2
CC1CCCc2sc3nc(NCc4ccco4)n4ncnc4c3c21 (centres undefined)	-5	57*	-16	-1
CCOC(=O)Cn1cc(C=O)c2ccccc21	-14	1	-8	42*
Cn1c(=O)[nH]c(=O)c2c1nc(CN1CCN(c3cccc(Cl)c3)CC1)n2CCc1ccccc1	-10	14	-71	-2
Cn1nc(-c2ccc(Cl)cc2)nc2c(=O)n(C)c(=O)nc1-2	-39	107*	100*	106*
Cc1nc2cc(-c3ccc(Cl)cc3)nn2c(C)c1CCC(=O)NCc1ccco1	-17	32*	-10	14
COc1cc(C2=NOC(C(=O)Nc3ccc(C)cc3)C2)cc(OC)c1OC (centres undefined)	-17	31*	-38	15
